From ChEMBL document CHEMBL1122921, “Stereoselective antitumor properties in the Lewis lung carcinoma model using bis(morpholinomethyl) derivatives of tricyclic bis(dioxopiperazines)” (1985)
Where “and” joins values, the source holds several entries; their conditions need not be identical. Identical values can stand only once.

Legend:
[1] = species: Mus musculus; assay: Average lung weight of mice was determined; assay type: functional
Method in brief: (§1)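 Female BDF1 mice (19–21 g), 10 per group. Lewis lung carcinoma, 10^5 cells in 0.05 mL, implanted in the right hind leg on day 0, and the leg amputated on day 10. Dosing was 160 mg/kg ip in 0.9% NaCl made daily, either from -1 h on day 0 q2d×5 (preamputation) or from day 11 q2d×4 (postamputation). Survivors were killed and autopsied on day 50, and values were averaged over all 10 mice. ILS ≥25% is taken as activity.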

[2] = species: Mus musculus; assay: Compound was tested against autopsying on day 50th metastasis( >2 mm size.) in mice.; assay type: functional; method in brief: as §1
[3] = species: Mus musculus; assay: Percent increase in life span was measured in mice; assay type: functional; method in brief: as §1
[4] = species: Mus musculus; assay: Compound was tested against autopsying on day 50th metastasis( <2 mm size.) in mice.; assay type: functional
Method in brief: (§2)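 Female BDF1 mice (19–21 g), 8–9 per group. Lewis lung carcinoma implanted on day 0 and the leg amputated on day 9. From day 9, 160 mg/kg ip q2d×4, given as a suspension or solution in 0.9% NaCl. Mice dying and those killed on day 50 were autopsied for body weight, lung weight, metastases (<2 or >2 mm) and metastasis incidence. Median survival and ILS were recorded, with ≥25% ILS taken as activity.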

[5] = species: Mus musculus; assay: Number of mice with metastasis Out of 8 mice; assay type: functional; method in brief: as §2
[6] = species: Mus musculus; assay: Number of 50-day survivors Out of 8 mice; assay type: functional; method in brief: as §2
[7] = species: Mus musculus; assay: Average body weight of mice was determined; assay type: functional; method in brief: as §2
[8] = tested on: Mus musculus; assay: Median survival time of 10 BDF1 mice was tested after administration of compound (Postamputation schedule 160 mg/kg)
[9] = species: Mus musculus; assay: Compound was tested against autopsying on day 50th metastasis( >2 mm size) in mice; assay type: functional
Method in brief: (§3)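 Female BDF1 mice (19–21 g), 10 per group, were implanted with 10^5 Lewis lung cells in the right hind leg on day 0, with leg amputation on day 10. Dosing was 160 mg/kg ip, either from −1 h on day 0 q2d×5 or from day 11 q2d×4, in saline prepared daily. Survivors were killed on day 50, and lung metastases were counted by size. Values are averages over 10 mice, dying and killed.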

[10] = species: Mus musculus; assay: Number of mice with metastasis out of 9 mice tested; assay type: functional
Method in brief: (§4)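 Female BDF1 mice (19–21 g) were implanted with Lewis lung carcinoma on day 0 and amputated on day 9. Dosing was 160 mg/kg ip from day 9, q2d×4, as a suspension or solution in 0.9% NaCl. Dying mice and mice killed on day 50 were autopsied to count metastases (<2 mm, >2 mm) and mice bearing metastases.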

[11] = species: Mus musculus; assay: Number of 50-day survivors Out of 9 mice; assay type: functional; method in brief: as §2
[12] = species: Mus musculus; assay: Compound was tested against autopsying on day 50th metastasis( <2 mm size) in mice; assay type: functional; method in brief: as §2
[13] = species: Mus musculus; assay: Number of mice with metastasis Out of 9 mice; assay type: functional; method in brief: as §2
[14] = species: Mus musculus; assay: Compound was tested against autopsying on day 50th metastasis( <1 mm size) in mice; assay type: functional; method in brief: as §3
[15] = tested on: Mus musculus; assay: Median survival time of 10 BDF1 mice was tested for compound (Postamputation schedule 160 mg/kg); assay type: functional; method in brief: as §1
[16] = species: Mus musculus; assay: Average lung weight per mouse was determined; assay type: functional
Method in brief: (§5)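 Female BDF1 mice (19–21 g) implanted with Lewis lung carcinoma on day 0. The tumour-bearing leg was amputated on day 9 or 10. Dosing was 160 mg/kg ip q2d in 0.9% NaCl. Dying mice were autopsied, and survivors were killed and autopsied on day 50.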

[17] = species: Mus musculus; assay: (§6) Percent of mice without metastasis.; assay type: functional
[18] = species: Mus musculus; assay: Number of 50-day survivors out of 9 mice; assay type: functional; method in brief: as §2
[19] = tested on: Mus musculus; assay: Median survival time of 10 BDF1 mice was tested after administration of compound (Preamputation schedule 160 mg/kg); assay type: functional; method in brief: as §1
[20] = species: Mus musculus; assay: Average number of metastasis per mouse.; assay type: functional; method in brief: as §5
[21] = species: Mus musculus; assay: compound was tested against autopsying on day 50th metastasis( <[…] mm size.) in mice.; assay type: functional; method in brief: as §4
[22] = species: Mus musculus; assay: compound was tested against autopsying on day 50th metastasis( >2 mm size.) in mice.; assay type: functional; method in brief: as §3
[23] = species: Mus musculus; assay: compound was tested against autopsying on day 50th metastasis( <1 mm size.) in mice.; assay type: functional; method in brief: as §3
[24] = species: Mus musculus; assay: Number of 50-day survivors Out of 10 mice; assay type: functional; method in brief: as §1
[25] = species: Mus musculus; assay: Number of 50-day survivors out of 10 mice; 2 mice died out of 6 with one metastasis each (5mm i.d.); assay type: functional
[26] = species: Mus musculus; assay: compound was tested against autopsying on day 50th metastasis( 1-2 mm size.) in mice.; assay type: functional; method in brief: as §3
[27] = species: Mus musculus; assay: as §6; assay type: functional; remark: listed apart in the source
[28] = species: Mus musculus; assay: Compound was tested against autopsying on day 50th metastasis( 1-2 mm size) in mice; assay type: functional; method in brief: as §3
[29] = species: Mus musculus; assay: Average lung weight per mouse.; assay type: functional; method in brief: as §5

| Structure (SMILES) | Lung weight [1] [mg] | ILS [3] [%] | Body weight [7] [g] | MST [8] [days] | Average No. of metastasis [9] [count] | M/T [10] | N/T [11] | Average No. of metastasis [12] [count] | Average No. of metastasis [14] [count] | Lung weight [16] | Mice [17] | MST [19] [days] | Average No. of metastasis [20] | Average No. of metastasis [22] [count] | also measured |
| --- | --- | --- | --- | --- | --- | --- | --- | --- | --- | --- | --- | --- | --- | --- | --- |
| O=C1CN2CCN3CC(=O)NC(=O)[C@H]3C2C(=O)N1 (stereo partly drawn) | 813 | 34 | 17.8 | 45 |  |  |  |  |  |  |  |  |  |  | Average No. of metastasis [2]: 14%; Average No. of metastasis [4]: 1%; M/T [5]: 5; N/T [6]: 3 |
| O=C1CN2CCN3CC(=O)N(CN4CCOCC4)C(=O)[C@@H]3C2C(=O)N1CN1CCOCC1 (stereo partly drawn) | 564 | >49 | 19.4 | >50 | 9 | 4 | 5 | 0 |  |  |  |  |  |  |  |
| O=C1CN2CCN3CC(=O)NC(=O)[C@@H]3C2C(=O)N1 (stereo partly drawn) | 749 | 16 | 17.7 | 39 | 13 |  | 2 | 2 |  |  |  |  |  |  | M/T [13]: 7 |
| O=C1CN2CCN3CC(=O)N(CN4CCOCC4)C(=O)[C@H]3C2C(=O)N1CN1CCOCC1 (stereo in doubt; 3) |  |  |  |  |  |  | 5 |  | 0.2 | 754 mg and 752 mg | 30% and 20% | 38.5 | 15 and 13.8 |  | MST [15]: 35 days; N/T [18]: 5 |
| O=C1CN2CCN3CC(=O)N(CN4CCOCC4)C(=O)[C@H]3C2C(=O)N1CN1CCOCC1 (stereo in doubt; form 1) | 369 |  | 19.9 |  |  | 1 | 7 |  |  |  |  | 39 |  | 3 | Average No. of metastasis [21]: 0 count |
| O=C1CN2CCN3CC(=O)N(CN4CCOCC4)C(=O)[C@H]3C2C(=O)N1CN1CCOCC1 (stereo in doubt; form 2) |  |  |  |  | 8.3 |  |  |  | 1 | 641 mg | 40% | 39 | 12.8 and 7.7 | 4.8 | Average No. of metastasis [23]: 0.3 count; N/T [24]: 4; N/T [25]: 6; Average No. of metastasis [26]: 2.6 count; Mice [27]: 40%; Average No. of metastasis [28]: 3.5 count; Lung weight [29]: 538 mg |
